# Assay results as given in ChEMBL document CHEMBL1123392 (J Med Chem, 1986).
# Calls of active or inactive are those of the source. No cut-off for these calls is given here.
# Columns and labels:
# Rattus norvegicus [1] = assay: Dopaminergic activity in rats rendered hypokinetic by the bilateral injection of 6-hydroxydopamine (6-OHDA) into the anterolateral hypothalamus at dose of 50 mg/kg sc; Inactive; assay type: functional, organism-based; set-up: dose 50 mg/kg
# Rattus norvegicus [2] = assay: Max. intensity of rotational behavior in rats with a unilateral 6-OHDA-induced lesion of the nigrostriatal dopamine (DA) pathway at dose of 2.5 mg/kg sc.; assay type: functional
# Outline: (§1)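 Male Sprague–Dawley rats given unilateral 6-OHDA (8 μg in 3 μL, with ascorbic acid) into the left medial forebrain bundle under pentobarbital anesthesia. Rats were selected 3–4 weeks later for turning 8–10/min after apomorphine 0.25 mg/kg sc. Groups of 4–8 were dosed sc (in water or Tween 80 suspension) and recorded in automatic rotometers until turning stopped. Outputs: total contralateral turns and peak rotations/min.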
# D(2) dopamine receptor = D(2) dopamine receptor (Rattus norvegicus, UniProt P61169); assay: Compound was for its ability to displace [3H]haloperidol binding to rat striatal Dopamine receptor D2
# Outline: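 Rat striatal membranes at about 20 mg/mL final tissue concentration. [3H]haloperidol 2 nM, incubated 10 min. Nonspecific binding defined with (+)-butaclamol 1.0 μM.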
# Rattus norvegicus [3] = assay: Effective dose which lowered the serum prolactin levels after ip administration in rats; assay type: functional
# Outline: (§2)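 Sprague–Dawley rats given α-methyltyrosine 200 mg/kg ip 1 h before compound. Decapitated 30 min after ip or 60 min after oral dosing. Serum prolactin measured by double-antibody RIA. ED50 = dose lowering prolactin to 50% of the α-methyltyrosine-treated control, from one dose–response curve of at least seven doses with 7–9 rats per dose.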
# Rattus norvegicus [4] = assay: Dopaminergic activity in rats rendered hypokinetic by the bilateral injection of 6-hydroxydopamine (6-OHDA) into the anterolateral hypothalamus at dose of 5 mg/kg sc; assay type: functional; settings: route subcutaneous
# Rattus norvegicus [5] = species: Rattus norvegicus; assay: Ability to induce contralateral rotational behavior in rats with a unilateral 6-OHDA-induced lesion of the nigrostriatal dopamine (DA) pathway.; assay type: functional; outline: as §1
# [6] = biological target: T1, Adrenergic receptor alpha-1 (Rattus norvegicus, UniProt P15823+P23944+P43140); assay: Ability to displace [3H]WB-4101 from rat brain alpha-1 adrenergic receptor
# T1 sequence (P15823 whole entry): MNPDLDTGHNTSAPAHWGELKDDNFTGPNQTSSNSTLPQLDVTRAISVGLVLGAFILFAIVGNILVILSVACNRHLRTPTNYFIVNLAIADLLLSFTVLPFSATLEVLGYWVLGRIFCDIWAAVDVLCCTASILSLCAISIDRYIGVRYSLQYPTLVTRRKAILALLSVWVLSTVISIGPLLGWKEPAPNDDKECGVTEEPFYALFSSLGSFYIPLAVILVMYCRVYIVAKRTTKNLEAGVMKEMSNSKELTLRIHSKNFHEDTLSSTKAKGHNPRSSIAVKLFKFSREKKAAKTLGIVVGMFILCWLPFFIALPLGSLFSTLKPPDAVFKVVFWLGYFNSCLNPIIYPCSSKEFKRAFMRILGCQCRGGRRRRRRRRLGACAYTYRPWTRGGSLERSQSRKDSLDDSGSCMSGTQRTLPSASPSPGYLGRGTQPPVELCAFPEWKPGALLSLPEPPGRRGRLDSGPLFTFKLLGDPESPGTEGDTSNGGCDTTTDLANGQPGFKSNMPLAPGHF
# T1 sequence (P23944 whole entry): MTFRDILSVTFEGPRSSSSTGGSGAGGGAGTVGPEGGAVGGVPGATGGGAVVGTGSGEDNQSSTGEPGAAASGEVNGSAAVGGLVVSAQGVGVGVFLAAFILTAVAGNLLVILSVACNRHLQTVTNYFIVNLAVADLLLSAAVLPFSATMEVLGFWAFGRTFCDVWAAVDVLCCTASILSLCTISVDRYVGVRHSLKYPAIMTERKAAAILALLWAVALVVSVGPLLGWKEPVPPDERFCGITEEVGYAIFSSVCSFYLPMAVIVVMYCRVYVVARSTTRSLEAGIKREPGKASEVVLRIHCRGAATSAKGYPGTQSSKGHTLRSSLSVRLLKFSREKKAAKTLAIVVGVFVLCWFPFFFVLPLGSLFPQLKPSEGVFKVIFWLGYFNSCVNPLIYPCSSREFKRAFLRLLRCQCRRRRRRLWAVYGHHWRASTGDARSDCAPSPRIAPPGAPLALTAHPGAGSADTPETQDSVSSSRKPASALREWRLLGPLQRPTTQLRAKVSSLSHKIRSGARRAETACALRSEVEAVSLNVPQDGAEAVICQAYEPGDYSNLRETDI
# T1 sequence (P43140 whole entry): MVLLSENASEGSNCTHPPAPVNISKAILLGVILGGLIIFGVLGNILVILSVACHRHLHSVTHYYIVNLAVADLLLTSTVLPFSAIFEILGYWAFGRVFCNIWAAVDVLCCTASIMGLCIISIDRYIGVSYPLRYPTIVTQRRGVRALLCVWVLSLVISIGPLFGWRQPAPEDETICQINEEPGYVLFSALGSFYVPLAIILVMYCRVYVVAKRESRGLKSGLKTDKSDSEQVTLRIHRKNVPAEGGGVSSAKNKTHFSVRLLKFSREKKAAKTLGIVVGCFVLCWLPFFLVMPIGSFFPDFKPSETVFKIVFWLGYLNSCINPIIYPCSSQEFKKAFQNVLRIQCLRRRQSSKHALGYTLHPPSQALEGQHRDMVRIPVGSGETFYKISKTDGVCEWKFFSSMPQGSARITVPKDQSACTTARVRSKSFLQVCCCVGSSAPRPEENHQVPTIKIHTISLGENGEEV
# Outline: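 Rat whole brain minus cerebellum and brain stem, membranes at about 20 mg/mL final tissue concentration. [3H]WB-4101 0.22 nM, incubated 15 min. Nonspecific binding defined with (-)-norepinephrine 2 μM. IC50 = concentration giving 50% displacement of specific binding, taken from Hill linearization. Three separate experiments.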
# Rattus norvegicus [7] = assay: Dopaminergic activity in rats rendered hypokinetic by the bilateral injection of 6-hydroxydopamine (6-OHDA) into the anterolateral hypothalamus at dose of 10 mg/kg sc; assay type: functional; settings: route subcutaneous
# Rattus norvegicus [8] = assay: Effective dose which lowered the serum prolactin levels after po administration in rats; assay type: functional; outline: as §2
# Rattus norvegicus [9] = assay: Dopaminergic activity in rats rendered hypokinetic by the bilateral injection of 6-hydroxydopamine (6-OHDA) into the anterolateral hypothalamus at dose of 50 mg/kg sc; assay type: functional; settings: route subcutaneous
# Rattus norvegicus [10] = species: Rattus norvegicus; assay: Ability to induce contralateral rotational behavior in rats with a unilateral 6-OHDA-induced lesion of the nigrostriatal dopamine (DA) pathway; assay type: functional; outline: as §1
# Rattus norvegicus [11] = assay: Max. intensity of rotational behavior in rats with a unilateral 6-OHDA-induced lesion of the nigrostriatal dopamine (DA) pathway at dose of 2.5 mg/kg sc; assay type: functional; settings: route subcutaneous; outline: as §1
# Rattus norvegicus [12] = assay: Dopaminergic activity in rats rendered hypokinetic by the bilateral injection of 6-hydroxydopamine (6-OHDA) into the anterolateral hypothalamus at dose of 2.5 mg/kg sc; assay type: functional; settings: route subcutaneous
# Rattus norvegicus [13] = assay: Dopaminergic activity in rats rendered hypokinetic by the bilateral injection of 6-hydroxydopamine (6-OHDA) into the anterolateral hypothalamus at dose of 25 mg/kg sc; Inactive; assay type: functional, organism-based; set-up: dose 25 mg/kg
# Rattus norvegicus [14] = assay: Dopaminergic activity in rats rendered hypokinetic by the bilateral injection of 6-hydroxydopamine (6-OHDA) into the anterolateral hypothalamus at dose of 1.25 mg/kg sc; assay type: functional; settings: route subcutaneous
# Rattus norvegicus [15] = assay: Dopaminergic activity in rats rendered hypokinetic by the bilateral injection of 6-hydroxydopamine (6-OHDA) into the anterolateral hypothalamus at dose of 25 mg/kg sc; assay type: functional; settings: route subcutaneous
# [16] = Rattus norvegicus, Serum, ip, read-out: ED50
# [17] = Rattus norvegicus, Serum, po, read-out: ED50
# Chain of D(2) dopamine receptor (P61169 whole entry): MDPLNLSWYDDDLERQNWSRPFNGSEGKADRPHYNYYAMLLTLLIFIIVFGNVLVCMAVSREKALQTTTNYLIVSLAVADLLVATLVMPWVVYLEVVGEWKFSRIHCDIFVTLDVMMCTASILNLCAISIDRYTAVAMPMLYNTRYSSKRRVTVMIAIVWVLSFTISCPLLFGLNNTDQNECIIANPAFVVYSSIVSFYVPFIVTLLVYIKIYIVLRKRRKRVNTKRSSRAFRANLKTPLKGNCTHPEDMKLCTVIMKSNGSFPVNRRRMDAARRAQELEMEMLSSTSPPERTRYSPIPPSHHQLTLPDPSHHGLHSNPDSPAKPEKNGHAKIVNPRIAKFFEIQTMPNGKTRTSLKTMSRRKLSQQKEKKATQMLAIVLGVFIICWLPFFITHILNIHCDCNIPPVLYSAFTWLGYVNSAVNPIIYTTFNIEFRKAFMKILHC
compound,measurement,setting,value
COc1cc(C(O)CN2CCN(c3cccccc3=O)CC2)cc(OC)c1OC (centres undefined),Activity,Rattus norvegicus [1],inactive
COc1ccc([C@@H](O)CN2CCN(c3cccccc3=O)CC2)cc1OC,Max intensity,Rattus norvegicus [2],1.3 rotations min-1
same,IC50,D(2) dopamine receptor,16600 nM
same,ED50,Rattus norvegicus [3]; [16],2.7 mg/kg
same,Activity,Rattus norvegicus [4],27
same,Activity,Rattus norvegicus [5],140
same,IC50,[6],1440 nM
COc1ccc([C@@H](O)[C@@H](C)N2CCN(c3cccccc3=O)CC2)cc1OC,IC50,D(2) dopamine receptor,8550 nM
same,Activity,Rattus norvegicus [7],55
COc1ccc(C(O)CN2CCN(c3ccccc3)CC2)cc1OC (centres undefined),Activity,Rattus norvegicus [1],inactive
CC(C)C[C@H]1C(=O)N2CCC[C@H]2[C@]2(O)O[C@](NC(=O)[C@@H]3C=C4c5cccc6[nH]c(Br)c(c56)C[C@H]4N(C)C3)(C(C)C)C(=O)N12 [BROMOCRIPTINE],Max intensity,Rattus norvegicus [2],4.7 rotations min-1
same,ED50,Rattus norvegicus [3]; [16],0.24 mg/kg
same,ED50,Rattus norvegicus [8]; [17],0.6 mg/kg
same,Activity,Rattus norvegicus [7],112
same,Activity,Rattus norvegicus [5],836
COc1ccc([C@H](O)CN2CCN(c3cccccc3=O)CC2)cc1OC [CILADOPA],Max intensity,Rattus norvegicus [2],10.7 rotations min-1
same,IC50,D(2) dopamine receptor,2200 nM
same,ED50,Rattus norvegicus [3]; [16],0.36 mg/kg
same,ED50,Rattus norvegicus [8]; [17],0.9 mg/kg
same,Activity,Rattus norvegicus [4],320
same,Activity,Rattus norvegicus [5],1770
same,IC50,[6],1090 nM
COc1ccc(CCNCC/N=c2/cccccc2O)cc1OC,Activity,Rattus norvegicus [1],inactive
COc1ccc(C(O)CN2CCN(c3cccccc3=O)CC2)cc1 (centres undefined),Activity,Rattus norvegicus [9],105
COc1ccc(CC/N=c2/cccccc2O)cc1OC,Activity,Rattus norvegicus [1],inactive
O=c1cccccc1N1CCN(CCc2ccc(F)cc2)CC1,Activity,Rattus norvegicus [1],inactive
COc1ccc(C(O)CN2CCN(c3cccccc3=O)CC2)cc1OC.Cl (centres undefined),IC50,D(2) dopamine receptor,1500 nM
same,ED50,Rattus norvegicus [3]; [16],0.48 mg/kg
same,ED50,Rattus norvegicus [8]; [17],2 mg/kg
same,Activity,Rattus norvegicus [10],823
same,Activity,Rattus norvegicus [7],191
same,IC50,[6],1070 nM
same,Max intensity,Rattus norvegicus [11],9.2 rotations min-1
O=c1cccccc1N1CCN(CC(O)c2ccccc2)CC1 (centres undefined),Activity,Rattus norvegicus [1],inactive
COc1ccc([C@H](O)[C@@H](C)N2CCN(c3cccccc3=O)CC2)cc1OC (stereo in doubt; 14),Max intensity,Rattus norvegicus [2]; 2.5 mg/kg,9.5 rotations min-1
same,IC50,D(2) dopamine receptor,1050 nM
same,ED50,Rattus norvegicus [3],0.2 mg/kg
same,ED50,Rattus norvegicus [8]; [17],0.25 mg/kg
same,Activity,Rattus norvegicus [12],111
same,Activity,Rattus norvegicus [5],1903
O=c1cccccc1N1CCN(CCc2ccccc2)CC1,Activity,Rattus norvegicus [1],inactive
COc1cc(C(O)CN2CCN(c3cccccc3=O)CC2)ccc1O (centres undefined),Activity,Rattus norvegicus [13],inactive
COc1ccc([C@H](O)[C@@H](C)N2CCN(c3cccccc3=O)CC2)cc1OC (stereo in doubt; 17),Max intensity,Rattus norvegicus [2]; 2.5 mg/kg,1.1 rotations min-1
same,ED50,Rattus norvegicus [3],2.2 mg/kg
same,Activity,Rattus norvegicus [12],20
same,Activity,Rattus norvegicus [5],121
O=c1cccccc1N1CCN(CC(O)c2ccc(F)cc2)CC1 (centres undefined),Activity,Rattus norvegicus [1],inactive
COc1cccc(C(O)CN2CCN(c3cccccc3=O)CC2)c1 (centres undefined),Activity,Rattus norvegicus [1],inactive
COc1ccc(CCN2CCCN(c3cccccc3=O)CC2)cc1OC,Activity,Rattus norvegicus [1],inactive
COc1ccc([C@H](O)[C@@H](C)N2CCN(c3cccccc3=O)CC2)cc1OC (stereo in doubt; 18),Max intensity,Rattus norvegicus [2]; 2.5 mg/kg,14.6 rotations min-1
same,ED50,Rattus norvegicus [3],0.04 mg/kg
same,ED50,Rattus norvegicus [8],0.15 mg/kg
same,Activity,Rattus norvegicus [14],186
same,Activity,Rattus norvegicus [5],2109
O=c1cccccc1N1CCN(CCc2ccc(O)c(O)c2)CC1,Activity,Rattus norvegicus [15],98
same,IC50,D(2) dopamine receptor,760 nM
NCCc1ccc(O)c(O)c1 [DOPAMINE],IC50,[6],90000 nM
COc1ccc(CCN2CCN(c3cccccc3=O)CC2)cc1OC,IC50,D(2) dopamine receptor,880 nM
same,Activity,Rattus norvegicus [7],101
